Assay outcomes deposited in PubChem by several laboratories.
This is a sample that favours compounds with a hit; in the whole collection about 0.94% have one here.
NPR2 activator – human GC-B receptor activators, primary screen, HEK293 GC-B cells, cGMP TR-FRET, EC30 CNP | activation, % at 10 µM | actives 0.11% (n = 370,000) | Atrial natriuretic peptide receptor 2 (Homo sapiens), P20594 | 0% at EC30 CNP, 100% saturating CNP;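 active = activation at 10 µM reaching about 35% in either raw or pattern-adjusted values, limit read from the data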
Target sequence (P20594 whole entry, looked up): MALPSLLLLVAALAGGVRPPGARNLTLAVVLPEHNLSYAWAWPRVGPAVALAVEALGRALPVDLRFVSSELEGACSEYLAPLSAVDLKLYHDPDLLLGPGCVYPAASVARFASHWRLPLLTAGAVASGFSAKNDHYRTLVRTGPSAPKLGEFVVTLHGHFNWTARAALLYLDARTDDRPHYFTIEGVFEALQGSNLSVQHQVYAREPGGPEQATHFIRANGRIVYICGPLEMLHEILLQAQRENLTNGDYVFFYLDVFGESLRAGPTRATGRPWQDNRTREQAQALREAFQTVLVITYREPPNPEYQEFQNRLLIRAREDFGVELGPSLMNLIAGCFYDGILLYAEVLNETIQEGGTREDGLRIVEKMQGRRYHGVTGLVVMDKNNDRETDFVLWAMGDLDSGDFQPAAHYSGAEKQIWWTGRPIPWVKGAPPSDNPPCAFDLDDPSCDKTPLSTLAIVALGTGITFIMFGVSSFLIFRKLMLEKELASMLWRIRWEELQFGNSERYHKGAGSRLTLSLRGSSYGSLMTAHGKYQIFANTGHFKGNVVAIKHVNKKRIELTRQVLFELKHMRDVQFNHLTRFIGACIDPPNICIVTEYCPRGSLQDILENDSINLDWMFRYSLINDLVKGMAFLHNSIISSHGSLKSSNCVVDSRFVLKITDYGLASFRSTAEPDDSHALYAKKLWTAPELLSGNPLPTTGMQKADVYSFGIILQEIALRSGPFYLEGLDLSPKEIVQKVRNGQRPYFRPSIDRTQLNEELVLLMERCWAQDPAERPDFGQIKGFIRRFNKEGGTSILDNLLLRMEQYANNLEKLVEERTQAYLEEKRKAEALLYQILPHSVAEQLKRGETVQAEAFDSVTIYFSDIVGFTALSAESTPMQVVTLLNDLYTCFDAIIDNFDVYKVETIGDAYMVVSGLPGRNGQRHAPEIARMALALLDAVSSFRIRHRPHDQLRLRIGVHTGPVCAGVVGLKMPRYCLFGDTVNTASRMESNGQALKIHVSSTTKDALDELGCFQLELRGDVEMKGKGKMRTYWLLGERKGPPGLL
Arrestin-AP2 inh – inhibitors of beta-arrestin/AP2 binding, primary screen, biochemical, GPCR trafficking, flow cytometry; FITC-arrestin peptide / GST-AP2 beads; AP2 beta2 appendage carries R879A mutation; inhibition, % at 10 µM; actives 0.31% (n = 340,000); AID 504490, 2011;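 active = inhibition above a set limit, near 3 SD of compounds lacking own fluorescence, cut at about 54% in these data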;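 also: plate controls were DMSO wells for no effect and 5 µM unlabelled arrestin peptide for full effect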
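Assay system: GST-AP2 R879A bound to glutathione beads, E. coli-expressed; Medium: PBS with 0.05% Tween 20 and 0.1% BSA; Also added: fluorescein-tagged arrestin peptide at 50 nM final; Timing: 12 min plus 1 h, RT; Measured by: flow cytometry, FL1 (488/535 nm); Evaluation: percent drop in bead-associated FITC signal.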
GalR3 antagonist – GalR3 antagonists in HEK293 cells, primary screen, cell-based, fluorescence readout | Galanin receptor type 3 (Homo sapiens), O60755 | HEK293 GalR3-CNG cAMP membrane potential fluorescence; galR3 body fused to GalR1 C-terminus | inhibition, % at 3 µM | actives 0.44% (n = 360,000);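 active = inhibition above the screen-wide average plus 3 SD, cut at about 13% in these data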;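 also: forskolin and galanin both at EC90 stimulate the cells; cAMP rise reported by CNG channel membrane potential dye signal; 0% = forskolin plus galanin with DMSO and 100% = forskolin alone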
NPR1 activator – GC-A stimulated cGMP production enhancers – HEK293 GC-A cells, cGMP TR-FRET, EC30 ANP, primary screen; 0% at EC30 ANP, 100% saturating ANP; actives 0.14% (n = 370,000); Atrial natriuretic peptide receptor 1 (Homo sapiens), P16066; activation, % at 10 µM; in the data active = activation above about 40%
GalR3 conf – GalR3 antagonist hit confirmation, cell-based, fluorescence, triplicate | HEK293 GalR3 CNG cAMP biosensor, membrane potential fluorescence; galR3 fused to GalR1 carboxy tail; challenged with forskolin and galanin at EC90 | actives 59% (n = 1,600) | shares compounds with GalR3 antagonist | AID 652245, 2013 | inhibition, % at 3 µM;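 active = inhibition above the primary screen's cutoff, the mean inhibition of all screened compounds plus 3 SD, cut at about 13% in these data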;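 also: 0% = forskolin plus galanin and 100% = forskolin alone with DMSO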
CNG parental – nonspecific cAMP agonists in parental HEK-CNG cells, counter-screen for GalR3 antagonist project, cell-based, fluorescence, high throughput | shares compounds with GalR3 antagonist | HEK293-CNG parental cells, cAMP membrane potential fluorescence; normalised: DMSO wells 0%, forskolin wells 100% | activation, % at 3 µM | actives 10% (n = 1,600); in the data active = activation above about 1.3%
Numbers without * were called inactive; x = no result shown.

SMILES	NPR2 activator	Arrestin-AP2 inh	GalR3 antagonist	NPR1 activator	GalR3 conf	CNG parental
COc1cccc(NC(=O)CN(C)C(=O)C(CCSC)NC(=O)c2ccco2)c1 (centres undefined)	2	-4	4	-1	x	x
CSc1nnc(N2C(=O)C(O)=C(C(=O)c3ccco3)C2c2cccc(Cl)c2)s1 (centres undefined)	-4	8	-1	-1	x	x
COc1cc(/C=N/NC(=S)N/N=C/c2cc(OC)c(OC)c(OC)c2)cc(OC)c1OC	8	2	20*	4	16*	0
COc1ccc(NS(=O)(=O)c2ccc3c(c2)OCCO3)cc1OC	0	-4	99*	-9	53*	0
COc1ccc(S(=O)(=O)N2CCCCCC2)c2ccccc12	-5	x	x	-2	x	x
COC(=O)c1cc2c(c3c4cc(OC)ccc4n(C(=O)c4ccccc4)c13)C(=O)N(C1CCCCC1)C2	0	x	-3	-1	x	x
Cc1[nH]c2ccccc2c1C(=O)c1c(N)[nH]c(C(=O)c2ccccc2)c1-c1ccc(Cl)cc1	-11	x	-9	-7	x	x
COn1c(SCc2cccnc2)nc2ccccc2c1=O	-8	6	x	10	3	1
CC1C(=O)CC(c2ccc([N+](=O)[O-])cc2)NC1c1ccc([N+](=O)[O-])cc1 (centres undefined)	-2	7	18*	0	17*	0
CCCCCn1cc(CCC(=O)Nc2ccc(N(C)c3ccccn3)cc2)c2ccccc21	-1	x	-9	-3	x	x
CCN1/C(=C\c2ccc3cc(C)ccc3[n+]2CC)Sc2cc(C)c(C)cc21	2	-40	59*	-9	74*	6.3*
CCN(CC(O)c1cccc(O)c1)C(=O)C12CC3CC(CC(C3)C1)C2 (centres undefined)	0	7	17*	-3	57*	2.0*
Cc1cc(NC(=O)Cc2ccccc2)c2ccccc2n1	0	-8	13*	2	65*	0
Cc1ccc(Oc2ccccc2NC(=O)CSCC(=O)Nc2cc(C)on2)cc1	0	-9	84*	-3	68*	0
O=C(Nc1cccc([N+](=O)[O-])c1)c1cc2ccccc2cc1O	6	5	62*	19	74*	1
Cc1cc(Br)ccc1NC(=O)C1CSC2(C)CCC(=O)N12 (centres undefined)	2	-2	2	5	x	x
c1csc(-c2nnc(SCc3cccc4ccccc34)o2)c1	-2	x	x	-2	x	x
COc1cccc(/C=C2\SC(=S)N(NC(=O)c3ccncc3)C2=O)c1	8	-1	14*	-2	0	0
COc1ccc(CN(C2CCCC2)S(=O)(=O)c2cc(Br)ccc2Br)c(OC)c1	-2	x	-5	-2	x	x
C[C@H]1CN([C@@H](C)CO)C(=O)CCCn2nncc2CO[C@@H]1CN(C)C(=O)Nc1ccccc1F	-2	x	-5	4	x	x
Cc1cccc(C)c1NC(=O)N1CCN(c2nc3ccccc3s2)CC1	9	2	39*	6	2	0
CC(=O)c1cc(-c2cccc(CO)c2)c(=O)n2c1CCC2	-5	x	x	1	x	x
C/C(CCC1CC(C)(C)OC1=O)=N\NC(N)=S (centres undefined)	-6	17	13*	-1	-1	0
Cc1cc(C)nc(/N=C(\N)Nc2ccc(CC(=O)OC(C)C)cc2)n1	0	-13	86*	-8	58*	1.4*
Cc1ccc(NC(=O)CSc2ccc3c(c2)OCCO3)c(O)c1	2	7	33*	-1	75*	-1
SMILES	NPR2 activator	Arrestin-AP2 inh	GalR3 antagonist	NPR1 activator	GalR3 conf	CNG parental
CN(C(=O)[C@@H](Cc1ccccc1)NC(=O)[C@H]1O[C@@H](n2cnc3c(=O)[nH]c(N)nc32)[C@H](O)[C@@H]1O)C1CCCCC1	4	x	-2	3	x	x
CCCCNC(=O)C1(C(=O)c2ccc(OC)cc2)CC(c2ccccn2)=NO1 (centres undefined)	1	x	x	2	x	x
COC(=O)c1ccc(Cn2ccc3ccc(-c4ccc5ccn(Cc6ccc(C(=O)OC)cc6)c5c4)cc32)cc1	-2	x	x	-2	x	x
CCOC(=O)c1ccc(NC(=O)CSc2nnc(-c3cccc(C)c3)n2C)cc1	-10	x	x	0	x	x
Cc1c(C(C)C)c(=O)n(-c2ccc(S(=O)(=O)NCc3ccccc3)cc2)n1C	-3	22	91*	0	102*	0
Cc1ccccc1-c1nnn(CC(=O)Nc2ccc3c(c2)OCO3)n1	-2	12	-7	3	x	x
COc1ccc(C2CC(=O)C(c3cccc(C)c3)=CN2Cc2ccccc2)cc1 (centres undefined)	1	x	-5	-4	x	x
Cc1cc2c(Nc3ccccc3)ncnc2s1	-2	7	0	-3	x	x
Cc1ccc(C(=O)N2CCC(Oc3cccnc3)CC2)c(C)c1	6	x	x	3	x	x
Cc1cc(C)n(CCNC(=O)[C@@H](Cc2ccccc2)NC(=O)[C@H]2O[C@@H](n3ccc(=O)[nH]c3=O)[C@H](O)[C@@H]2O)n1	0	x	-4	0	x	x
O=C(NCC1CCN(Cc2ccc(F)cc2)CC1)C1CCCN(c2ncnc3c2nc2n3CCCCC2)C1 (centres undefined)	-5	45	-5	-2	x	x
Cc1cc(C)nc(/N=C(\N)Nc2ccc(OCc3ccccc3)cc2)n1	-6	35	35*	-11	7	7.8*
NNC(=O)c1cc2c(N3CCC(Cc4ccccc4)CC3)ncnc2s1	-5	50	29*	3	21*	1
CC1(C)Oc2ccc3ccc(=O)oc3c2/C(=C/Nc2cccc(O)c2)C1=O	-4	-5	-3	-2	x	x
CN(CCCNC(=O)c1cn(C)c2ccc(S(=O)(=O)N(C)C)cc2c1=O)c1ccccc1	-4	4	20*	-3	6	1
CCOC(=O)CNC(=O)CNC(=O)c1ccc(OCC(C)C)cc1	10	2	86*	-4	6	0
O=C(C1CCCN1S(=O)(=O)c1ccccc1[N+](=O)[O-])N1CCN(c2ccccc2)CC1 (centres undefined)	-1	x	x	2	x	x
N#Cc1c(NCCN)nc(-c2ccco2)c2c1CCCC2	-3	-3	-5	-14	x	x
CC(=O)Nc1ccc(OCC(O)Cn2c3ccccc3c3ccccc32)cc1 (centres undefined)	4	1	-2	-2	x	x
Cc1oc(-c2ccc(Cl)cc2)nc1CS(=O)CC(=O)NCCCN1CCN(Cc2ccccc2)CC1 (centres undefined)	-3	-1	69*	27	110*	2.0*
CCCCS(=O)(=O)N1CCN(C(=O)C(=O)c2cccc(C(F)(F)F)c2)CC1	1	x	-4	1	x	x
NS(=O)(=O)c1ccc(O)c(NC(=O)c2ccc([N+](=O)[O-])cc2)c1	-2	31	20*	4	4	0
